Five molecules from ChEMBL document CHEMBL1130822, “Synthesis and biological evaluation of new tetrahydronaphthalene derivatives as thromboxane receptor antagonists” (Bioorg Med Chem Lett, 1998) can be followed below.

For one assay, the species on record is Cavia porcellus. Nature of the assay: Compound was tested for inhibition of U-46,619 induced increase in tracheal pressure of guinea pigs. It counts as functional, Trachea. Conditions: for ED50: Cavia porcellus, Trachea, read-out: ID50. Summed up:
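Compound given i.v. to guinea pigs; tracheal pressure rise evoked with U46619 by the Konzett–Rossler technique; ID50 expressed in μg/kg.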

The species entered for the next assay is Homo sapiens. Nature of the assay: Compound was tested for inhibition of U-46,619 induced aggregation of human platelets. It counts as functional. The method in brief: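 Human platelet-rich plasma aggregated with the TP-receptor agonist U46619, with and without compound; inhibition of aggregation measured and IC50 expressed in μM.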
Another assay is filed under the species Oryctolagus cuniculus. Nature of the assay: Compound was tested for inhibition of U-46,619 induced contraction of isolated rabbit saphenous vein. The class given is functional. The following applies: for Kb: Oryctolagus cuniculus, Saphenous vein, read-out: pA2 (converted). Summed up:
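Isolated rabbit saphenous vein rings contracted with increasing U46619 concentrations in the absence or presence of compound; antagonism quantified as pA2 values.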

Usually IC50 stands for the concentration needed to halve the response being measured. A high value points to weaker potency. As for `O=C(O)CC/C=C\C[C@@H]1CO[C@H](c2ccccc2Cl)O[C@@H]1c1ccccc1O`, in the assay filed under Cavia porcellus, the ED50 came out at 0.7 µg/kg. Further, the IC50 in the assay filed under Homo sapiens (Homo sapiens) worked out at 13 nM. The Kb in the assay filed under Oryctolagus cuniculus was 2.51 nM.

For orientation: pA2 means a measure of antagonist potency on a negative log scale. The molecule `Cc1ccc2c(c1CCC(=O)O)CCC(NS(=O)(=O)c1ccc(Cl)cc1)C2` (stereo in doubt; 2a) returned an ID50 in the assay listed under Cavia porcellus of 31 µg/kg. Besides, the IC50 in the assay filed under Homo sapiens was found to be 330 nM. The same molecule came in with a pA2 in the assay filed under Oryctolagus cuniculus of 8.9.

With `Cc1ccc2c(c1CCC(=O)O)CCC(NS(=O)(=O)c1ccc(Cl)cc1)C2` (stereo in doubt; 2a (l)), the ID50 in the assay filed under Cavia porcellus worked out at 15 µg/kg. For the same molecule, the IC50 in the assay filed under Homo sapiens is 780 nM. In the assay filed under Oryctolagus cuniculus, this molecule showed a pA2 of 8.2.

For `O=C(O)CCn1c2c(c3ccccc31)CC(NS(=O)(=O)c1ccc(F)cc1)CC2` (single isomer, unassigned) [RAMATROBAN], the ED50 in the assay filed under Cavia porcellus worked out at 17 µg/kg. In the assay filed under Homo sapiens (Homo sapiens), this molecule returned an IC50 of 380 nM. Moreover, the Kb in the assay filed under Oryctolagus cuniculus was 12.6 nM.

On to `Cc1ccc2c(c1CCC(=O)O)CCC(NS(=O)(=O)c1ccc(Cl)cc1)C2` (stereo in doubt), for which, in the assay filed under Cavia porcellus, the ID50 was 35 µg/kg. This molecule came in with an IC50 in the assay filed under Homo sapiens of 230 nM.
